Screening data as filed in PubChem.
TRPC6 inhibitor – blocks the mouse TRPC6 cation channel; Q61143; HEK293-TRPC6, membrane potential dye, ACh-evoked depolarization; hits give low values; B-score at 10 µM; actives 1.1% (n = 310,000); AID 2553;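 active means B-score under library mean minus 3 SD, initial fluorescence not abnormally high, positive integrated signal ratio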;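 further: B-score derived from integrated fluorescence ratio over the kinetic read; more negative B-score means stronger inhibition of depolarization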
TRPC4 PAM – allosterically enhances the mouse TRPC4 cation channel; Q9QUQ5; HEK293 TRPC4beta/mu-opioid, DAMGO EC20, Fluo-4 Ca2+ flux; hits give high values; B-score at 10 µM; actives 0.42% (n = 310,000);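 active means B-score of calcium response area above 5 SD of library B-scores, with initial fluorescence ratio within 5 SD of library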
TRPC6 act – activators of mouse TRPC6 channel; B-score at 10 µM; Q61143; HEK293-TRPC6 membrane potential dye fluorescence; hits give high values; actives 0.13% (n = 310,000);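 active means B-score of the integrated fluorescence ratio above library mean plus 3 SD, and starting fluorescence ratio within library mean plus 5 SD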;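 further: higher score means more depolarization so channel activation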
CR mimetic SO – caloric restriction mimetics inhibiting age-related superoxide in yeast; S. cerevisiae aged cells, superoxide DHE fluorescence; hits give low values; superoxide response (% of plate mean), % at 10 µM; actives 0.18% (n = 330,000);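 active means superoxide response under a set limit, about three screen SD below normal, cut at about 65% in these data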;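 further: yeast aged for seven days with compound at 30 °C before DHE staining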
TRPC4 act – opens the mouse TRPC4 cation channel; HEK293 TRPC4beta/mu-opioid, Fluo4 calcium fluorescence; hits give high values; B-score at 10 µM; actives 0.49% (n = 310,000);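 active means B-score above 5 SD of library B-scores, and initial fluorescence ratio not above library mean plus 5 SD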;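 further: positive B-score marks a calcium rise read as TRPC4 activation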
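System: HEK293 cells stably co-expressing mouse TRPC4beta and mu-opioid receptor; Schedule: Fluo4 dye loading 45 min at room temperature, 110 s recording; Detection: Fluo4 fluorescence, kinetic; Evaluation: B-scored integrated calcium fluorescence ratio; Controls: buffer (low) and maximal DAMGO (high).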
TRPC4 inh – TRPC4 (mouse) channel inhibition; Q9QUQ5; HEK293 TRPC4beta/mu-opioid, DAMGO-evoked Fluo4 calcium flux; hits give low values; B-score at 10 µM; actives 0.39% (n = 300,000); AID 2247;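 active means B-score over 3 SD under the library average, no early fluorescence shift, positive overall ratio signal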
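Assay system – HEK293 line stably carrying TRPC4beta and mu-opioid receptor · Doses – single dose · Detection – Fluo4 calcium-dye fluorescence, kinetic read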
A number is an active result; . = inactive; / = not tested or not shown. Most compounds without a hit are left out; they make up all but 2.3% or so of the library.

SMILES | TRPC6 inhibitor | TRPC4 PAM | TRPC6 act | CR mimetic SO | TRPC4 act | TRPC4 inh
CCCN(CCC)CCNC(=O)C1CCN(Cc2nc(-c3ccc(Cl)cc3)oc2C)CC1 | -7.2 | . | . | . | . | .
O=C(N/N=C/c1sc(N2CCOCC2)nc1-c1ccccc1)c1cccc(S(=O)(=O)N2CCOCC2)c1 | . | . | . | . | . | .
CC(C)(C)C(=O)NC(=S)NNC(=O)c1sc2ccccc2c1Cl | . | . | . | . | 256 | .
CN(CCc1ccccn1)C(=O)CC1C(=O)NCCN1Cc1ccc(-c2ccccc2)cc1 (centres undefined) | . | . | . | . | 160 | .
COc1ccc(/C=N/OC(=O)c2ccc(Cl)cc2)c(Cl)c1OC | . | . | . | . | . | .
C=C(C)Cn1c(SCC)nc2ccccc2c1=O | . | . | . | . | . | -5
CN(C)S(=O)(=O)c1cccc(COC(=O)c2ccc(Cl)cc2O)c1 | . | 17 | . | . | . | .
O=C(NCCN1CCOCC1)c1cnn2c1NC(c1cccs1)CC2C(F)(F)F (centres undefined) | . | . | . | . | . | .
Cc1nc(NC(=O)c2ccc(Br)o2)ccc1Br | . | . | . | / | . | .
Oc1ccccc1C=NCCCCCCN=Cc1ccccc1O | . | . | . | . | . | .
CN1CCc2c1nc1ccccc1c2N (tested in a mixture with another compound) | . | . | . | . | . | .
CCSc1nc(=S)cc(C)[nH]1 | . | . | . | 59.2 | . | .
CC1CC(C)CN(CCCNC(=O)Cn2cccc2C(=O)c2ccccc2)C1 (centres undefined) | . | . | . | . | 105 | .
CN(C)CCNc1nc2c(c(=O)[nH]c(=O)n2C)n1CC(O)COc1ccc(Cl)cc1 (centres undefined) | . | . | . | . | . | .
COc1ccc(-c2nsc3c(N4CCCCC4C)ncnc23)cc1 (centres undefined) | . | 11 | . | . | . | .
COc1ccc(C(CNC(=O)c2cc(SC)ccc2Cl)N(C)C)cc1 (centres undefined) | . | . | . | . | 118 | .
Cc1ccc2c(c1)Cc1nc3ccccc3nc1-2 | . | . | . | . | . | .
CC1CC(C)CN(CCCNC(=O)c2ccc3c(c2)NC(=O)CS3)C1 (centres undefined) | . | . | . | . | 69 | .
N=c1c2c3c(sc2ncn1N)CCC3 | . | . | . | . | . | .
CCNC(=S)N1CCC(C(O)(c2ccccc2)c2ccccc2)CC1 | . | . | . | . | 100 | -6
COc1ccc(CN2CCN(c3nc4ccccc4s3)CC2)cc1 | . | 23 | . | / | . | .
COCc1ccc(C(=O)N(C)C2CCCN(Cc3ccccc3F)C2)o1 (centres undefined) | . | . | . | . | . | .
Cc1cc(C)nc(NNS(=O)(=O)c2ccc(F)c(Cl)c2)n1 | . | 17 | . | . | . | .
Cc1c(Cl)cnc(NC(=O)COC(=O)c2ccc([N+](=O)[O-])s2)c1Cl | . | . | . | . | . | .
CCN1CCN(c2ccc(S(=O)(=O)N3CCOCC3)cc2NC(=O)c2ccccc2SC)CC1 | . | . | . | . | 175 | .
SMILES | TRPC6 inhibitor | TRPC4 PAM | TRPC6 act | CR mimetic SO | TRPC4 act | TRPC4 inh
CCOC(=O)Cn1c(=O)oc2cc(S(=O)(=O)NCCc3ccc(C)cc3)ccc21 | . | . | . | . | . | .
Cc1ccc2ccccc2[n+]1CCCS(=O)(=O)[O-] | . | . | . | . | . | .
O=c1c2ccccc2nc(COc2ccccc2)n1/N=C/c1cc([N+](=O)[O-])ccc1O | . | 27 | . | . | . | .
Cc1onc(-c2ccccc2)c1C(=O)NNC(=S)NC(=O)c1ccc(Br)cc1 | . | . | . | . | 250 | .
CCCC1C(=O)Nc2ccccc2N1C(=O)c1ccc(C(C)(C)C)cc1 (centres undefined) | . | 16 | . | . | . | .
COc1ccc(N2CCN(c3ccc(C(N)=O)cc3[N+](=O)[O-])CC2)cc1 | . | . | . | . | . | .
O=C(NNC(=S)NC(=O)C12CC3CC(CC(C3)C1)C2)c1ccncc1 | . | . | . | . | 169 | .
O=C(NC(c1ccccc1)c1cc(Cl)c2cccnc2c1O)c1cccnc1 (centres undefined) | -5.8 | . | . | . | . | .
Cc1cc([N+](=O)[O-])ccc1NCc1ccco1 | . | . | . | . | . | -6
Cc1cccc(NC(=S)N(CCCN2CCOCC2)Cc2cn(C)c3ccccc23)c1 | . | . | . | . | . | .
Cc1ccc2nc(/N=C(\N)NC(=O)NC3CCCCC3)nc(C)c2c1 | . | . | . | . | 55 | .
COc1ccc(CCNC(=O)CSc2nn3c(=O)c(C)nnc3s2)cc1OC | . | . | . | . | . | .
O=C(NCCc1nnc2ccc(NCc3ccccc3Cl)nn12)c1ccccc1 | . | . | . | . | . | .
COC(=O)C1=C(C)N(Cc2ccccc2)C(=S)N[C@H]1c1ccccc1 | . | . | . | . | . | -6
Cn1c(-c2ccccc2)cnc1NCc1ccccc1 | . | . | . | . | . | -6
O=C(NCc1n[nH]c(=S)n1-c1ccccc1)c1ccc(S(=O)(=O)N2CCCCC2)cc1 | . | . | . | . | . | .
CCCC(=O)Nc1ccc(S(=O)(=O)N2CCCC2)cc1 | . | . | . | . | . | .
O=c1cc(-c2ccccc2)nc2cc(-c3ccco3)[nH]n12 | . | . | . | 63 | . | .
COC(=O)NCC(c1cccnc1)N1CCN(c2ccccc2OC)CC1 (centres undefined) | . | . | . | . | 69 | .
CN1CCCC(OC(=O)COc2ccccc2)C1 (centres undefined) | . | . | . | . | . | .
CCCNC(=S)N1CC2(C)CN(C(=O)C(=O)OCC)CC(C)(C1)C2=O | . | . | . | . | . | .
CC(O)CNc1nc2c(c(=O)n(C)c(=O)n2C)n1C/C=C/c1ccccc1 (centres undefined) | . | . | . | . | . | .
CCN1CC2=C(OC(N)=C(C#N)C2c2cccs2)/C(=C/c2cccs2)C1 (centres undefined) | . | 12 | . | . | . | .
CC1=C[C@@H](C)[C@@H](c2ccccc2)OC1=O | . | . | . | . | 61 | .
COc1ccc(NC(=O)Nc2ccc(C(C)C)cc2)cc1 | . | . | . | . | . | -6
O=C(O)C1C(C(=O)Nc2ccc(Cl)cc2)C2C=CC1C21CC1 (centres undefined) | . | . | . | . | . | .
CCOC(=O)N1CCN(C(=O)Nc2cccc3ccccc23)CC1 | . | . | . | . | . | .
CN1CCCC(OC(=O)c2ccccc2Br)C1 (centres undefined) | . | 10 | . | . | . | .
Cc1cc(-c2nnc(SCC(=O)NC3CCCC3)o2)no1 | . | . | . | . | . | .
CCN1/C(=C/C=C/c2sc3ccccc3[n+]2CC)Sc2ccccc21 | . | . | . | . | 49 | .
